Data set [1] can be described thus: Cytotoxicity against MDBK cells after 48 to 96 hrs by MTT assay. It counts as cell-based, Bos taurus. The note with it: cattle, mdbk. In outline: (§1)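 Mock-infected cells in maintenance medium, MDBK at 6 × 10^5 and BHK at 1 × 10^6 cells/mL initial density, with or without serial compound dilutions. Run in parallel with antiviral assays. Viability by MTT after 48–96 h at 37 °C, 5% CO2. CC50 = concentration reducing viability 50%.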
(Tetrazolium dyes change colour on reduction, which living cells bring about.)

Data set [2] concerns Respiratory syncytial virus. In words: Antiviral activity against Respiratory syncytial virus A2 infected in Vero-76 cells after 5 days by plaque reduction assay. It counts as functional, organism-based. The following applies: human respiratory syncytial virus, A2, Vero 76, 120 h. In general terms: In a plaque reduction assay, fewer plaques than in the control indicate reduced infectivity or spread.

The test system of the next data set is Vero. In words: Cytotoxicity against african green monkey Vero 76 cells by crystal violet staining. The following applies: chlorocebus sabaeus, vero. It counts as cell-based. The method in brief: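 Mock-infected Vero 76 seeded at 4 × 10^5 cells/mL, run in parallel with plaque assays, with or without serial compound dilutions. Cell number of monolayers determined by crystal violet staining. CC50 = concentration reducing viable cell number 50%.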

The next data set deals with Poliovirus 1. In words: Antiviral activity against Human poliovirus 1 strain Sabin after 2 days by plaque reduction assay. The format is functional. The note with it: Enterovirus C, 48 h.
A further data set deals with MT4. In words: Cytotoxicity against human MT4 cells after 96 hrs by MTT assay. The format is cell-based. The note with it: mt4, 96 h. In outline: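 Exponentially growing mock-infected MT-4 seeded at 1 × 10^5 cells/mL in RPMI-1640 with 10% FCS, penicillin and streptomycin. Incubated with or without serial compound dilutions at 37 °C, 5% CO2. Viability by MTT after 96 h. CC50 = concentration reducing viability 50%.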

The test system of a further data set is Yellow fever virus. In words: Antiviral activity against Yellow fever virus infected in BHK-21 cells assessed as inhibition of virus-induced cytopathicity after 3 to 4 days by MTT assay. It counts as functional, organism-based. For orientation: Cytopathic effects are the visible damage that an infection or toxin causes in cultured cells.
Data set [3] deals with Vesicular stomatitis virus. Kind of data set: Antiviral activity against Vesicular stomatitis virus after 2 days by plaque reduction assay. It counts as functional, organism-based.
Data set [4] concerns Human immunodeficiency virus 1. In words: Antiviral activity against HIV1 infected in human MT4 cells assessed as inhibition of virus-induced cytopathicity after 4 days by MTT assay. It counts as functional, organism-based.
Data set [5] deals with Mammalian orthoreovirus 1. Kind of data set: Antiviral activity against Reovirus-1 infected in BHK-21 cells assessed as inhibition of virus-induced cytopathicity after 3 to 4 days by MTT assay. The format is functional, organism-based. The note with it: Mammalian orthoreovirus 1, BHK-21. In outline:
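BHK-21 cells seeded at 5 × 10^4 cells/well, grown overnight to confluent monolayers at 37 °C in 5% CO2, then infected at m.o.i. 0.01 in serum-free medium. One hour later, MEM Earle's with 1% final inactivated FCS added, with or without serial compound dilutions. Viability read by MTT after 3–4 days at 37 °C. EC50 is the concentration giving 50% protection from cytopathogenicity.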

A further data set relates to Human alphaherpesvirus 1. In words: Antiviral activity against HSV1 infected in Vero-76 cells after 3 days by plaque reduction assay. The format is functional, organism-based. The note with it: Human alphaherpesvirus 1, Vero 76, 72 h.
The test system of another data set is Vaccinia virus. In words: Antiviral activity against Vaccinia virus after 3 days by plaque reduction assay. It counts as functional, organism-based. The following applies: Orthopoxvirus vaccinia.
The test system of a further data set is Coxsackievirus B2. Kind of data set: Antiviral activity against Coxsackie virus type B2 virus infected in african green monkey Vero-76 cells after 3 days by plaque reduction assay. It counts as functional, organism-based. The note with it: Enterovirus B, Vero 76, 72 h. The method in brief:
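Vero 76 cells seeded at 2 × 10^5 cells/well, grown overnight to confluence at 37 °C in 5% CO2, then infected at 50–100 PFU/well. Unadsorbed virus removed. Overlay of DMEM with 1% inactivated FCS and 0.75% methylcellulose, with or without serial compound dilutions. After 3 days at 37 °C, fixed and stained with crystal violet in PBS/50% ethanol; plaques counted. EC50 is the concentration reducing plaque number by 50%.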

The nature of data set [6]: Cytotoxicity against hamster BHK21 cells assessed as reduction in cell viability after 48 to 96 hrs by MTT assay. It counts as cell-based, Mesocricetus auratus, BHK-21. The note with it: bhk-21. The method in brief:
as §1

The source made the active and inactive calls. No rule for the calls is given here.

One may read the CC50 as the concentration at which the toxic effect on the cells reaches its halfway point. By EC50 is commonly meant the concentration needed to bring the measured effect to its halfway point. In the case of `c1ccc(/N=N/N2CCCC2)cc1`, the CC50 in [1] is more than 100 µM; in the data set on Vero, more than 100 µM; with MT4 it was more than 100 µM; in data set [6], not below 100 µM. Further, the concentration giving a half-maximal response (EC50) is not below 100 µM in [2]; more than 100 µM in the data set on Poliovirus 1; more than 100 µM in the data set on Yellow fever virus; more than 100 µM in data set [5]; more than 100 µM with Human alphaherpesvirus 1; more than 100 µM with Coxsackievirus B2. The result (in data set [3]; in the data set on Vaccinia virus) was inactive. In data set [4], the inhibition entry is “inactive”.

With `Clc1ccc(/N=N/N2CCCCC2)cc1`, the CC50 (in data set [1]; in the data set with Vero; in the data set with MT4; in data set [6]) was more than 100 µM in each case. Also, the concentration giving a half-maximal response (EC50) (in data set [2]; with Poliovirus 1; in the data set on Yellow fever virus; in data set [5]; with Human alphaherpesvirus 1; in the data set on Coxsackievirus B2) was more than 100 µM each time. Moreover, the outcome (in [3]; in the data set with Vaccinia virus) was inactive. In addition, in data set [4], the inhibition result was “inactive”.

`c1ccc(/N=N/N2CCN(c3ncccn3)CC2)cc1`: the CC50 is more than 100 µM in [1], 65 µM in the data set on Vero, 90 µM with MT4 and more than 100 µM in data set [6]. Moreover, the EC50 in [2] is more than 65 µM; with Poliovirus 1, more than 65 µM; in the data set with Yellow fever virus it was more than 100 µM; in [5], more than 100 µM; with Human alphaherpesvirus 1, more than 65 µM; in the data set on Coxsackievirus B2, 10 µM. In addition, the result (in [3]; with Vaccinia virus) was inactive. For the same compound, the inhibition entry in data set [4] was “inactive”.

As for `COc1ccc(/N=N/N2CCCC2)cc1`, the CC50 is 60 µM in [1], 90 µM in the data set on Vero, 68 µM in the data set on MT4 and not below 100 µM in [6]. Also, the concentration giving a half-maximal response (EC50) in data set [2] is more than 90 µM; with Poliovirus 1, more than 90 µM; in the data set on Yellow fever virus it was more than 100 µM; in data set [5], more than 100 µM; in the data set on Human alphaherpesvirus 1, more than 90 µM; in the data set on Coxsackievirus B2 it was more than 90 µM. Further, the outcome (in data set [3]; with Vaccinia virus) was inactive. For the same compound, the inhibition result in [4] was “inactive”.

As to `Clc1ccc(/N=N/N2CCCC2)cc1Cl`, the half-maximal cytotoxic concentration (CC50) in data set [1] was 70 µM; in the data set with Vero, 58 µM; in the data set on MT4, 75 µM; in data set [6], 50 µM. Further, the EC50 is 20 µM in [2]; 25 µM in the data set with Poliovirus 1; more than 50 µM in the data set with Yellow fever virus; more than 50 µM in data set [5]; more than 58 µM with Human alphaherpesvirus 1; more than 58 µM with Coxsackievirus B2. The result (in data set [3]; in the data set on Vaccinia virus) was inactive. Moreover, the inhibition entry in data set [4] is “inactive”.

`Clc1ccc(/N=N/N2CCCC2)cc1`: the CC50 (in data set [1]; with Vero; in the data set with MT4; in data set [6]) was more than 100 µM each time. The EC50 was more than 100 µM in data set [2]; 42 µM with Poliovirus 1; more than 100 µM in the data set with Yellow fever virus; more than 100 µM in data set [5]; more than 100 µM in the data set on Human alphaherpesvirus 1; more than 100 µM in the data set on Coxsackievirus B2. Further, the outcome (in data set [3]; in the data set with Vaccinia virus) was inactive. Further, the inhibition entry in data set [4] was “inactive”.

On to `c1ccc(/N=N/N2CCCCC2)cc1`, for which the 50% cytotoxic concentration (CC50) (in data set [1]; in the data set on Vero; with MT4; in data set [6]) was more than 100 µM throughout. Further, the EC50 (in data set [2]; in the data set with Poliovirus 1; in the data set with Yellow fever virus; in data set [5]; in the data set with Human alphaherpesvirus 1; in the data set on Coxsackievirus B2) was more than 100 µM throughout. For the same compound, the result (in data set [3]; in the data set with Vaccinia virus) was inactive. Also, the inhibition result in data set [4] was “inactive”.

`Brc1ccc(/N=N/N2CCCC2)cc1`: the CC50 was more than 100 µM in [1], not below 100 µM in the data set with Vero, more than 100 µM in the data set on MT4 and more than 100 µM in data set [6]. In addition, the EC50 is more than 100 µM in [2]; 51 µM in the data set on Poliovirus 1; more than 100 µM with Yellow fever virus; more than 100 µM in data set [5]; more than 100 µM in the data set with Human alphaherpesvirus 1; more than 100 µM in the data set on Coxsackievirus B2. Further, the result (in data set [3]; in the data set with Vaccinia virus) was inactive. Besides, in data set [4], the inhibition entry is “inactive”.

For `O=c1cccc2n1CC1CC2CN(/N=N/c2ccc(Cl)cc2)C1` (configuration not stated), the CC50 in [1] worked out at 97 µM; in the data set on Vero, 55 µM; in the data set with MT4, 46 µM; in [6] it was 85 µM. Besides, the EC50 in [2] was more than 55 µM; in the data set with Poliovirus 1, more than 55 µM; with Yellow fever virus, more than 85 µM; in data set [5], more than 85 µM; with Human alphaherpesvirus 1, more than 55 µM; with Coxsackievirus B2, more than 55 µM. In addition, the outcome (in [3]; in the data set with Vaccinia virus) was inactive. The inhibition result in data set [4] is “inactive”.

Regarding `CCOC(=O)N1CCN(/N=N/c2ccccc2)CC1`, the half-maximal cytotoxic concentration (CC50) was more than 100 µM in data set [1], 90 µM in the data set with Vero, 100 µM in the data set with MT4 and more than 100 µM in data set [6]. Further, the EC50 in data set [2] is more than 90 µM; in the data set on Poliovirus 1, more than 90 µM; in the data set on Yellow fever virus it was more than 100 µM; in data set [5], more than 100 µM; in the data set on Human alphaherpesvirus 1 it was more than 90 µM; in the data set on Coxsackievirus B2, 30 µM. For the same compound, the result (in data set [3]; with Vaccinia virus) was inactive. For the same compound, the inhibition entry in data set [4] was “inactive”.

Regarding `O=[N+]([O-])c1cccc(/N=N/N2CCCC2)c1`, the CC50 in data set [1] is more than 100 µM; in the data set on Vero, 80 µM; in the data set on MT4, 66 µM; in data set [6], 42 µM. In addition, the concentration giving a half-maximal response (EC50) is 8 µM in data set [2]; 30 µM in the data set with Poliovirus 1; more than 42 µM in the data set on Yellow fever virus; more than 42 µM in data set [5]; more than 80 µM with Human alphaherpesvirus 1; more than 80 µM with Coxsackievirus B2. Moreover, the outcome (in [3]; in the data set with Vaccinia virus) was inactive. Moreover, the inhibition entry in [4] is “inactive”.

Regarding `CN1CCN(/N=N/c2ccccc2)CC1`, the 50% cytotoxic concentration (CC50) in data set [1] was more than 100 µM; with Vero it was 45 µM; in the data set on MT4 it was 65 µM; in [6] it was 70 µM. Moreover, the concentration giving a half-maximal response (EC50) in data set [2] was more than 45 µM; with Poliovirus 1 it was more than 45 µM; in the data set with Yellow fever virus it was more than 70 µM; in [5] it was more than 70 µM; in the data set on Human alphaherpesvirus 1 it was more than 45 µM; in the data set on Coxsackievirus B2 it was 14 µM. Also, the outcome (in data set [3]; in the data set with Vaccinia virus) was inactive. Moreover, the inhibition entry in data set [4] was “inactive”.

For the compound `Brc1cccc(/N=N/N2CCCCC2)c1`, the 50% cytotoxic concentration (CC50) in [1] is more than 100 µM; in the data set with Vero, 85 µM; in the data set with MT4, more than 100 µM; in [6], more than 100 µM. In addition, the concentration for a half-maximal effect (EC50) in data set [2] was more than 85 µM; in the data set with Poliovirus 1 it was more than 85 µM; with Yellow fever virus, more than 100 µM; in [5], more than 100 µM; in the data set on Human alphaherpesvirus 1 it was more than 85 µM; in the data set on Coxsackievirus B2, more than 85 µM. Moreover, the result (in [3]; in the data set on Vaccinia virus) was inactive. For the same compound, in data set [4], the inhibition result is “inactive”.

On to `O=C1CCN(/N=N/c2ccccc2)CC1`, for which the CC50 in [1] was not below 100 µM; with Vero, 60 µM; with MT4 it was more than 100 µM; in data set [6] it was 90 µM. For the same compound, the EC50 is more than 60 µM in data set [2]; more than 60 µM in the data set with Poliovirus 1; more than 90 µM in the data set on Yellow fever virus; more than 90 µM in [5]; more than 60 µM with Human alphaherpesvirus 1; 13 µM in the data set on Coxsackievirus B2. In addition, the result (in [3]; in the data set on Vaccinia virus) was inactive. For the same compound, the inhibition entry in data set [4] was “inactive”.

(Values after ChEMBL document CHEMBL1154067, “Antiviral and cytotoxic activities of aminoarylazo compounds and aryltriazene derivatives” (Bioorg Med Chem, 2009).)
